Screening data from PubChem BioAssay.
Shown are actives, neighbours in structure and some others; about 3.4% of the full set was active somewhere.
MEKK2 mut-MEK5 – signal of MEK5 binding to mutant human MEKK2 PB1 domain; bead flow cytometry, Alexa488-MEK5 binding to MEKK2 mutant; percent response, % at 10 µM; 290,000 compounds, 0.35% hits; in the data active = percent response above about 24%, passing the limit was not always enough
MEKK2wt PB1 HTS – raises or lowers MEK5 binding to wildtype human MEKK2 PB1 domain | Q9Y2U5 | bead flow cytometry, Alexa488-MEK5 binding to MEKK2 WT; actives lie on both sides | binding response (% of control), % at 10 µM | 290,000 compounds, 1.1% hits | AID 1531; in the data active = binding response below about 67% or above about 130%
MEKK3 PB1 HTS – MEKK3-MEK5 PB1 interaction, increase or decrease; Q99759; 290,000 compounds, 1.4% hits; AID 1529; binding response (% of control), % at 10 µM; bead-based flow cytometry, Alexa488-MEK5 binding to MEKK3; actives lie on both sides; 0 = blocked by unlabeled MEK5, 100 = vehicle;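 active = binding response more than 3 SD above or below the average of its plate-row segment, actives on both sides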;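 note: Alexa488 bead fluorescence after subtracting the streptavidin-only scavenger bead signal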
Target sequence (Q99759 whole entry, looked up): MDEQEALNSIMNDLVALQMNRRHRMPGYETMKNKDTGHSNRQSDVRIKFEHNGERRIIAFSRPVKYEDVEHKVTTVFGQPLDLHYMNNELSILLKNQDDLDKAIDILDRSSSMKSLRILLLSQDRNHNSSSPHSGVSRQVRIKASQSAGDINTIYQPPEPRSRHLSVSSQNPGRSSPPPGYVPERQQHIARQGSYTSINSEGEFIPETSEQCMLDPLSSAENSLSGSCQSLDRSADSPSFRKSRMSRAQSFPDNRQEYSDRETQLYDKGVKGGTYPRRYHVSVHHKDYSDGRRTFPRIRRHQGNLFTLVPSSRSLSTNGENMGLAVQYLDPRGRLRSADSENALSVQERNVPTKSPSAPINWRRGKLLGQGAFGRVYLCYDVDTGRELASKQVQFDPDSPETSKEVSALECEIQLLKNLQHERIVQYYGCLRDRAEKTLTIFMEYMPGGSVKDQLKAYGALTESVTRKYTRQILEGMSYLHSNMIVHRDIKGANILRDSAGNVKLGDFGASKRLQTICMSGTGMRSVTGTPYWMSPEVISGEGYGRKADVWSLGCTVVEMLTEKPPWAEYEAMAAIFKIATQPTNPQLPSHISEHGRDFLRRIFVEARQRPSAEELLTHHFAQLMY
VIM-2 inhibitor – inhibitors of Pseudomonas aeruginosa VIM-2 metallo-beta-lactamase. purified VIM-2, nitrocefin hydrolysis, epi-absorbance fluorescence. inhibition, % at 5.6 µM. 290,000 compounds, 0.89% hits. AID 1527;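 active = inhibition above the mean of all tested compounds plus 3 SD, cutoff set per screening run, cut at about 7.5% in these data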;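 note: red hydrolysis product quenches plate fluorescence so inhibitors raise well fluorescence; 0% = enzyme with DMSO and 100% = DMSO without enzyme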
IMP-1 inh – blocks Pseudomonas aeruginosa IMP-1 metallo-beta-lactamase; purified IMP-1, nitrocefin hydrolysis, epi-absorbance fluorescence; inhibition, % at 5.6 µM; 290,000 compounds, 0.45% hits; AID 1556;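 active = inhibition above the mean plus 3 SD of all compounds in the same screening run, cut at about 4.5% in these data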;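 note: 0% = IMP-1 with DMSO and 100% = DMSO wells lacking enzyme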
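system = purified recombinant IMP-1 beta-lactamase | amount = 0.2 nM IMP-1, as dispensed | medium = HEPES buffer pH 7.1 with ZnSO4 and Brij 35 | times = 25 °C, 15 min preincubation, 25 min reaction | detection = plate fluorescence quenching by hydrolysis product, ex 480/em 530 nm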
MEKK2wt confirm – raises or lowers MEK5 binding to wildtype human MEKK2, retest. 5,900 compounds, 2.4% hits. bead flow cytometry, Alexa488-MEK5 binding to MEKK2 WT; actives lie on both sides. shares compounds with MEKK3 PB1 HTS. AID 1892. binding response (% of control), % at 10 µM; in the data active = binding response below about 16% or above about 210%; inactive = in between
MEKK2mut confirm – signal of MEK5 binding to mutant human MEKK2, retest; 5,900 compounds, 2% hits; shares compounds with MEKK3 PB1 HTS; bead flow cytometry, Alexa488-MEK5 binding to MEKK2 mutant; percent response, % at 10 µM; in the data active = percent response mostly above about 71%, no sharp cut-off; inactive = mostly below about 38%;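 note: higher means compound restores mutant binding toward wildtype level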
MEKK3 confirm – MEKK3-MEK5 PB1 inhibition, single concentration confirmation. binding response (% of control), % at 10 µM. AID 1894. shares compounds with MEKK3 PB1 HTS. 5,900 compounds, 1.8% hits. bead flow cytometry, Alexa488-MEK5 binding to MEKK3; hits give low values;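 active = binding response below 72% of control, or above a set upper limit, though filed actives all read lower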;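 note: 100% = DMSO only wells and 0% = binding blocked by excess unlabeled MEK5; lower values mean stronger disruption of MEK5 binding to MEKK3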
The depositor's hits bear a star; ! = a repeat was not active; [ ] = remark or other dose.

How did CCOc1c(C)cc(-c2ncccc2O)cc1C do in these assays?
MEKK2 mut-MEK5: 0; MEKK2wt PB1 HTS: 96; MEKK3 PB1 HTS: 130*!; VIM-2 inhibitor: 1; IMP-1 inh: 1; MEKK2wt confirm: 101; MEKK2mut confirm: -7; MEKK3 confirm: 99

Results for CCC(OC(=O)c1ccco1)C(=O)NCc1ccco1 (configuration not stated) ?
MEKK2 mut-MEK5: -9; MEKK2wt PB1 HTS: 86; MEKK3 PB1 HTS: 83; VIM-2 inhibitor: -2; IMP-1 inh: -4

How did COc1cc(C(=O)O/N=C(\N)c2ccncc2)cc(OC)c1OC do in these assays?
MEKK2 mut-MEK5: -3; MEKK2wt PB1 HTS: 102; MEKK3 PB1 HTS: 95; VIM-2 inhibitor: 2; IMP-1 inh: -2

What do the screens show for `NC1=NC[C@H](c2ccccc2)N1CCCCC1CCCCC1`?
MEKK2 mut-MEK5: 11; MEKK2wt PB1 HTS: 146*; MEKK3 PB1 HTS: 111; MEKK2wt confirm: 124; MEKK2mut confirm: 12; MEKK3 confirm: 105

How did CS(=O)(=O)N1CCCC(C(=O)N2CCN(c3cccc(Cl)c3)CC2)C1 (configuration not stated) do in these assays?
MEKK2 mut-MEK5: -2; MEKK2wt PB1 HTS: 100; MEKK3 PB1 HTS: 99; VIM-2 inhibitor: -2; IMP-1 inh: 0

What do the screens show for `COc1cc(-n2c(=O)c3ccccc3n(Cc3cccc(C)c3)c2=O)cc(OC)c1OC`?
MEKK2 mut-MEK5: 4; MEKK2wt PB1 HTS: 103; MEKK3 PB1 HTS: 103; VIM-2 inhibitor: -1; IMP-1 inh: -2

What do the screens show for `CC(C)OCCCNC(=O)CCN1C(=O)COc2ccccc21`?
MEKK2 mut-MEK5: -20; MEKK2wt PB1 HTS: -2.0*[inhibitor]; MEKK3 PB1 HTS: 1.0*[inhibitor]; VIM-2 inhibitor: -3; IMP-1 inh: -4; MEKK2wt confirm: 108; MEKK2mut confirm: 6; MEKK3 confirm: 106

What do the screens show for `COc1ccccc1-n1c(COc2ccccc2-c2ccccc2)nnc1SCC(=O)c1c(N)n(C)c(=O)n(C)c1=O`?
MEKK2 mut-MEK5: -2; MEKK2wt PB1 HTS: 98; MEKK3 PB1 HTS: 105; VIM-2 inhibitor: -4; IMP-1 inh: -3

How did COc1ccc(/C=C2\N=C3CCCCCN3C2=O)cc1 do in these assays?
MEKK2 mut-MEK5: 0; MEKK2wt PB1 HTS: 103; MEKK3 PB1 HTS: 104; VIM-2 inhibitor: -2; IMP-1 inh: -2

How did CCOC(=O)CCc1nc2ccccc2[nH]c1=O do in these assays?
MEKK2 mut-MEK5: -4; MEKK2wt PB1 HTS: 94; MEKK3 PB1 HTS: 97; VIM-2 inhibitor: 2; IMP-1 inh: 0

What do the screens show for `Cc1cc(=O)oc2cc(OCC(=O)Nc3ccccc3C(=O)O)ccc12`?
MEKK2 mut-MEK5: 2; MEKK2wt PB1 HTS: 104; MEKK3 PB1 HTS: 100; VIM-2 inhibitor: -1; IMP-1 inh: -1

Results for Cc1ccc(S(=O)(=O)NC(Cc2ccccc2)C(=O)O)cc1 (configuration not stated) ?
MEKK2 mut-MEK5: -27; MEKK2wt PB1 HTS: -3.0*[inhibitor]; MEKK3 PB1 HTS: 1.0*[inhibitor]; VIM-2 inhibitor: 1; IMP-1 inh: -2; MEKK2wt confirm: 91; MEKK2mut confirm: -6; MEKK3 confirm: 96

What do the screens show for `Cc1ccc(S(=O)(=O)N2CCC(C(=O)N(C)C3CCS(=O)(=O)C3)CC2)cc1` (configuration not stated)?
MEKK2 mut-MEK5: 8; MEKK2wt PB1 HTS: 117; MEKK3 PB1 HTS: 114; VIM-2 inhibitor: 0; IMP-1 inh: -2

Results for O=C(Nc1nnc(-c2ccc3c(c2)CCCC3)o1)c1ccc(Cl)cc1Cl ?
MEKK2 mut-MEK5: 1; MEKK2wt PB1 HTS: 104; MEKK3 PB1 HTS: 103; VIM-2 inhibitor: -1; IMP-1 inh: -5

What do the screens show for `COc1ccc(C(=O)NCc2nnc(SCC(=O)Nc3ccccc3OC)o2)cc1`?
MEKK2 mut-MEK5: 1; MEKK2wt PB1 HTS: 103; MEKK3 PB1 HTS: 101; VIM-2 inhibitor: -1; IMP-1 inh: -1

How did CC(C)CNC(=O)C1Nc2ccc(C(F)(F)F)cc2C2C=CCC12 (configuration not stated) do in these assays?
MEKK2 mut-MEK5: 0; MEKK2wt PB1 HTS: 103; MEKK3 PB1 HTS: 100

Results for CN(C)CCNC(=O)c1cc2c(s1)-c1ccccc1OC2 ?
MEKK2 mut-MEK5: 24*; MEKK2wt PB1 HTS: 132; MEKK3 PB1 HTS: 112; VIM-2 inhibitor: 4; IMP-1 inh: 1; MEKK2wt confirm: 108; MEKK2mut confirm: 2; MEKK3 confirm: 99

What do the screens show for `CC1CCN(C(=O)c2ccc3c(c2NCCO)C(=O)c2ccccc2C3=O)CC1`?
MEKK2 mut-MEK5: 0; MEKK2wt PB1 HTS: 103; MEKK3 PB1 HTS: 96; VIM-2 inhibitor: 0; IMP-1 inh: -5

What do the screens show for `S=c1nc(SCc2ccccc2)[nH]c2ccccc12`?
MEKK2 mut-MEK5: -18; MEKK2wt PB1 HTS: 50; MEKK3 PB1 HTS: 49*[inhibitor]; VIM-2 inhibitor: 1; IMP-1 inh: -1; MEKK2wt confirm: 115; MEKK2mut confirm: 4; MEKK3 confirm: 102

Results for Cc1nc2c3ccccc3nc(NNC(=O)CCC(=O)NCCC(C)C)n2n1 ?
MEKK2 mut-MEK5: 0; MEKK2wt PB1 HTS: 109; MEKK3 PB1 HTS: 130*; VIM-2 inhibitor: -3; IMP-1 inh: -4; MEKK2wt confirm: 99; MEKK2mut confirm: -5; MEKK3 confirm: 101

Results for C/C=C/c1ccc(OCCOCCNCc2ccccc2)c(OC)c1 ?
MEKK2 mut-MEK5: 24*; MEKK2wt PB1 HTS: 195*; MEKK3 PB1 HTS: 113; VIM-2 inhibitor: -1; IMP-1 inh: -3; MEKK2wt confirm: 156; MEKK2mut confirm: 31; MEKK3 confirm: 108

How did O=C(/C=C/c1ccc(Cl)cc1)N1CCN(c2ncccn2)CC1 do in these assays?
MEKK2 mut-MEK5: -6; MEKK2wt PB1 HTS: 94; MEKK3 PB1 HTS: 91; VIM-2 inhibitor: -6; IMP-1 inh: -7
